Calls of active or inactive are those of the source. No cut-off for these calls is given here.
Columns and labels:
[1] = Induction of IL6 secretion in human CD161+ CD3+ NKT cells at 10 ug/ml after 18 hrs relative to basal level; type: functional
Procedure, shortened: (§1)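 Human Vα24i NKT cell lines were expanded for 10 days on irradiated (3,000 rad) autologous immature DCs with 10 units/ml IL-2. The cells (1 × 10^5) were cocultured with 5 × 10^4 irradiated immature CD14+ DCs plus glycolipid at 10 μg/ml. Supernatants were collected at 18 h and read on a 22-plex Luminex bead panel. Triplicates, mean ± SD.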

[2] = Induction of IL4 secretion in human CD161+ CD3+ NKT cells at 10 ug/ml after 18 hrs relative to basal level; type: functional; procedure, shortened: as §1
Mus musculus [3] = test: Induction of IL2 secretion in BALB/c mouse serum at 2 ug, iv after 2 hrs relative to control; type: functional
Procedure, shortened: (§2)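 BALB/c mice received an i.v. injection of 100 μl of glycolipid diluted to 20 μg/ml in saline from DMSO stock, with 1% DMSO as vehicle. Serum cytokines/chemokines were measured at 2 and 18 h after injection.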

Mus musculus [4] = test: Activation of B cells in BALB/c mouse at 2 ug, iv after 72 hrs by flow cytometry; type: functional, organism-based
[5] = Induction of IL2 secretion in human CD161+ CD3+ NKT cells at 10 ug/ml after 18 hrs relative to basal level; type: functional; procedure, shortened: as §1
[6] = Induction of GM-CSF secretion in human CD161+ CD3+ NKT cells at 10 ug/ml after 18 hrs relative to basal level; type: functional; procedure, shortened: as §1
Mus musculus [7] = test: Induction of TNFalpha secretion in BALB/c mouse serum at 2 ug, iv after 18 hrs relative to control; type: functional; procedure, shortened: as §2
Mus musculus [8] = test: Induction of KC secretion in BALB/c mouse serum at 2 ug, iv after 2 hrs relative to control; type: functional; procedure, shortened: as §2
Mus musculus [9] = test: Induction of IL12p70 secretion in BALB/c mouse serum at 2 ug, iv after 18 hrs relative to control; type: functional; procedure, shortened: as §2
Mus musculus [10] = test: Induction of GM-CSF secretion in BALB/c mouse serum at 2 ug, iv after 2 hrs relative to control; type: functional; procedure, shortened: as §2
Mus musculus [11] = test: Induction of IL1-beta secretion in BALB/c mouse serum at 2 ug, iv after 18 hrs relative to control; type: functional; procedure, shortened: as §2
[12] = Induction of IL12p40 secretion in human CD161+ CD3+ NKT cells at 10 ug/ml after 18 hrs relative to basal level; type: functional; procedure, shortened: as §1
[13] = Induction of IL10 secretion in human CD161+ CD3+ NKT cells at 10 ug/ml after 18 hrs relative to basal level; type: functional; procedure, shortened: as §1
[14] = Induction of MCP1 secretion in human CD161+ CD3+ NKT cells at 10 ug/ml after 18 hrs relative to basal level; type: functional; procedure, shortened: as §1
Mus musculus [15] = test: Induction of IL12p40 secretion in BALB/c mouse serum at 2 ug, iv after 18 hrs relative to control; type: functional; procedure, shortened: as §2
[16] = Induction of IFN-gamma secretion in human CD161+ CD3+ NKT cells at 10 ug/ml after 18 hrs relative to basal level; type: functional; procedure, shortened: as §1
NKT = test: Stimulation of cell expansion of human invariant CD161+/ Valpha24+/ CD56+/ CD3+ NKT cells by flow cytometry method; type: functional, cell-based
Procedure, shortened: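 CD56+ NK/NKT mixtures (2 × 10^6) were isolated from human leukopaks with anti-CD56 microbeads. They were cocultured with 4 × 10^5 autologous immature CD14+ DCs pulsed with glycolipid at 3 μg/ml, or with 0.3% DMSO, on day 2 for 18 h. Suspension cells were then transferred and kept in 100 units/ml IL-2 with fresh medium every 3 days. On day 9, CD161+/Vα24TCR+ cells were gated by flow cytometry and total Vα24i NKT cells counted. Triplicates, mean ± SD.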

[17] = Induction of IL13 secretion in human CD161+ CD3+ NKT cells at 10 ug/ml after 18 hrs relative to basal level; type: functional; procedure, shortened: as §1
[18] = Induction of MIPalpha secretion in human CD161+ CD3+ NKT cells at 10 ug/ml after 18 hrs relative to basal level; type: functional; procedure, shortened: as §1
Mus musculus [19] = test: Induction of IL6 secretion in BALB/c mouse serum at 2 ug, iv after 2 hrs relative to control; type: functional; procedure, shortened: as §2
Mus musculus [20] = test: Induction of RANTES secretion in BALB/c mouse serum at 2 ug, iv after 2 hrs relative to control; type: functional; procedure, shortened: as §2
[21] = Induction of TNFalpha secretion in human CD161+ CD3+ NKT cells at 10 ug/ml after 18 hrs relative to basal level; type: functional; procedure, shortened: as §1
Mus musculus [22] = test: Induction of MIPbeta secretion in BALB/c mouse serum at 2 ug, iv after 2 hrs relative to control; type: functional; procedure, shortened: as §2
Mus musculus [23] = test: Induction of IL4 secretion in BALB/c mouse serum at 2 ug, iv after 2 hrs relative to control; type: functional; procedure, shortened: as §2
[24] = Induction of RANTES secretion in human CD161+ CD3+ NKT cells at 10 ug/ml after 18 hrs relative to basal level; type: functional; procedure, shortened: as §1
[25] = Induction of IL12p70 secretion in human CD161+ CD3+ NKT cells at 10 ug/ml after 18 hrs relative to basal level; type: functional; procedure, shortened: as §1
[26] = Induction of IL8 secretion in human CD161+ CD3+ NKT cells at 10 ug/ml after 18 hrs relative to basal level; type: functional; procedure, shortened: as §1
Mus musculus [27] = test: Increase in CD8/CD4 T cell ratio in BALB/c mouse at 2 ug, iv after 72 hrs by flow cytometry; type: functional, organism-based
[28] = Induction of IL15 secretion in human CD161+ CD3+ NKT cells at 10 ug/ml after 18 hrs relative to basal level; type: functional; procedure, shortened: as §1
Mus musculus [29] = test: Induction of IL13 secretion in BALB/c mouse serum at 2 ug, iv after 2 hrs relative to control; type: functional; procedure, shortened: as §2
[30] = Induction of IL3 secretion in human CD161+ CD3+ NKT cells at 10 ug/ml after 18 hrs relative to basal level; type: functional; procedure, shortened: as §1
Mus musculus [31] = test: Induction of IL3 secretion in BALB/c mouse serum at 2 ug, iv after 2 hrs relative to control; type: functional; procedure, shortened: as §2
Mus musculus [32] = test: Induction of MCP1 secretion in BALB/c mouse serum at 2 ug, iv after 2 hrs relative to control; type: functional; procedure, shortened: as §2
Mus musculus [33] = test: Induction of IFN-gamma secretion in BALB/c mouse serum at 2 ug, iv after 18 hrs relative to control; type: functional; procedure, shortened: as §2
Mus musculus [34] = test: Induction of IL10 secretion in BALB/c mouse serum at 2 ug, iv after 18 hrs relative to control; type: functional; procedure, shortened: as §2
TC1 = test: Antitumor activity in TC1 cells xenografted C57BL/6 mouse assessed as suppression of tumor growth at 2 ug, iv; type: functional, cell-based
Procedure, shortened: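 C57BL/6 mice (n = 5/group) were inoculated i.v. with TC-1 lung cancer cells. They were then treated i.v. with 2 μg glycolipid per mouse, or 100 μl of 1% DMSO, twice weekly for 4 weeks. Kaplan–Meier survival and body weight were followed, with tumor-free mice as an additional control.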

4T1 = test: Antitumor activity in mouse 4T1 cells xenografted BALB/c mouse assessed as suppression of tumor growth at 2 ug, iv; type: functional, cell-based
Procedure, shortened: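 BALB/c mice (n = 6) were inoculated s.c. with 4T1 breast cancer cells. From day 3 they were treated i.v. with glycolipid or vehicle twice weekly for 4 weeks. Tumor volume was recorded every 3 days for 1 month, and survival was monitored up to 54 days.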

Row | Compound | Activity [1] | Activity [2] | Activity (Mus musculus [3]) | Activity [5] | Activity [6] | Activity (Mus musculus [7]) | Activity (Mus musculus [8]) | Activity (Mus musculus [9]) | Activity [12] | Activity [13] | Activity [14] | Activity [16] | Activity [17] | Activity [18] | Activity [21] | Activity [24] | Activity [25] | Activity [26] | Activity [28] | Activity [30] | other results
1 | CCCCCCCCCCCCCC[C@@H](O)[C@@H](O)[C@H](CO[C@H]1O[C@H](CO)[C@H](O)[C@H](O)[C@H]1O)NC(=O)CCCCCCCCCCCCC | 1.9 | 2.8 | 14 | 1.8 | 3 | 2 | 3.9 | 3.5 | 1.7 | 1.9 | 1.4 | 2.7 | 1.9 | 3.5 | 3 | 2 | 1.6 | 2.2 | 2.4 | 1.7 | Activity (Mus musculus [4]): Active; Activity (Mus musculus [10]): 1.6; Activity (Mus musculus [11]): 2.4; Activity (Mus musculus [15]): 0.9; Activity (NKT): Active; Activity (Mus musculus [19]): 1.5; Activity (Mus musculus [20]): 0.9; Activity (Mus musculus [22]): 1.5; Activity (Mus musculus [23]): 26.2; Activity (Mus musculus [27]): Active; Activity (Mus musculus [29]): 0.9; Activity (Mus musculus [31]): 1.5; Activity (Mus musculus [32]): 2.6; Activity (Mus musculus [33]): 43.8; Activity (Mus musculus [34]): 5.4
2 | CCCCCCCCCCCCCCC[C@@H](O)[C@H](CO[C@H]1O[C@H](C(=O)O)[C@H](O)[C@H](O)[C@H]1O)NC(=O)CCCCCCCCCCCCC | 2.3 | 2.9 | 17.2 | 1.3 | 2.9 | 6 | 7.6 | 1.2 | 1.9 | 1.7 | 1.7 | 2.4 | 2 | 3.5 | 5.5 | 2.4 | 1.7 | 2.3 | 2 | 1.7 | Activity (TC1): Active; Activity (Mus musculus [10]): 4.9; Activity (Mus musculus [11]): 2; Activity (Mus musculus [15]): 1.9; Activity (Mus musculus [19]): 1.7; Activity (Mus musculus [20]): 0.9; Activity (Mus musculus [22]): 1.4; Activity (Mus musculus [23]): 26.8; Activity (4T1): Active; Activity (Mus musculus [29]): 2.3; Activity (Mus musculus [31]): 2.8; Activity (Mus musculus [32]): 5.6; Activity (Mus musculus [33]): 3.1; Activity (Mus musculus [34]): 1.1
3 | CCCCCCCCCCCCCC[C@@H](O)[C@@H](O)[C@H](CO[C@H]1O[C@H](CO)[C@H](O)[C@H](O)[C@H]1O)NC(=O)CCCCCc1ccccc1 | 2.7 | 3 | – | 5.9 | 5.6 | – | – | – | 2.4 | 2.4 | 1.3 | 4.6 | 2.6 | 3 | 8.7 | 1.8 | 3.3 | 2.2 | 2.6 | 4.1 | Activity (Mus musculus [4]): Active; Activity (TC1): Active; Activity (NKT): Active
4 | CCCCCCCCCCCCCCCCCCCCCCCCCC(=O)N[C@@H](CO[C@H]1O[C@H](C(=O)O)[C@H](O)[C@H](O)[C@H]1O)[C@H](O)[C@H](O)CCCCCCCCCCCCCC | 1 | 1.5 | 21.5 | 2.3 | 2 | 8.7 | 16.1 | 1.4 | 1.8 | 0.7 | 1.2 | 3.4 | 1.1 | 3.3 | 1.7 | 1.6 | 2.7 | 1.4 | 1.7 | 1.3 | Activity (TC1): Active; Activity (Mus musculus [10]): 37.6; Activity (Mus musculus [11]): 4.8; Activity (Mus musculus [15]): 4.4; Activity (Mus musculus [19]): 4.9; Activity (Mus musculus [20]): 2.8; Activity (Mus musculus [22]): 1.8; Activity (Mus musculus [23]): 21.2; Activity (4T1): Active; Activity (Mus musculus [27]): Active; Activity (Mus musculus [29]): 1.7; Activity (Mus musculus [31]): 10.4; Activity (Mus musculus [32]): 8; Activity (Mus musculus [33]): 27.5; Activity (Mus musculus [34]): 1.5
